# Reference: ChEMBL document CHEMBL3286396, “Discovery and Synthesis of C-Nucleosides as Potential New Anti-HCV Agents” (ACS Med Chem Lett, 2014)
# Assays:
# [1] = Inhibition of C-terminal His6-tagged and C-terminal 21 amino acids truncated Hepatitis C virus genotype 2a JFH-1 NS5B RNA-dependent RNA polymerase activity using polyU or polyC RNA as template by microbeta plate reader analysis; parameters: species or system Hepatitis C virus JFH-1
# [2] = Volume of distribution at steady state in cynomolgus monkey at 2 mg/kg, iv and 5 mg/kg, po by WinNonlin non-compartmental analysis; assay type: ADME, organism-based, Macaca fascicularis; settings: in vivo, read-out: Vdss
# Hepatitis C virus [3] = test: Antiviral activity against Hepatitis C virus genotype 3a infected in human HuH7 cells assessed as inhibition of subgenomic replicon RNA replication after 72 hrs by luciferase reporter assay; assay type: functional, cell-based, Hepacivirus hominis; settings: Huh-7, 72 h
# [4] = Inhibition of C-terminal His6-tagged and C-terminal 21 amino acids truncated Hepatitis C virus genotype 7a QC69 NS5B RNA-dependent RNA polymerase activity using polyU or polyC RNA as template by microbeta plate reader analysis; parameters: species or system Hepacivirus hominis
# [5] = Cmax in cynomolgus monkey at 5 mg/kg, po by WinNonlin non-compartmental analysis; assay type: ADME, organism-based, Macaca fascicularis; parameters: dose 5 mg/kg, route oral; settings: in vivo
# Hepatitis C virus [6] = test: Antiviral activity against Hepatitis C virus genotype 6a infected in human HuH7 cells assessed as inhibition of subgenomic replicon RNA replication after 72 hrs by luciferase reporter assay; assay type: functional, cell-based, Hepacivirus hominis; settings: Huh-7, 72 h
# Hepatitis C virus [7] = test: Antiviral activity against Hepatitis C virus genotype 2a infected in human HuH7 cells assessed as inhibition of subgenomic replicon RNA replication after 72 hrs by luciferase reporter assay; assay type: functional, cell-based, Hepacivirus hominis; settings: Huh-7, 72 h
# [8] = Inhibition of C-terminal His6-tagged and C-terminal 21 amino acids truncated Hepatitis C virus genotype 3a VRL-69 NS5B RNA-dependent RNA polymerase activity using polyU or polyC RNA as template by microbeta plate reader analysis; parameters: species or system Hepatitis C virus subtype 3a
# [9] = Drug anabolism in human HuH7 cells assessed as monophosphate level at 10 uM after 24 hrs measured per million cells by mass spectrometer analysis; assay type: ADME, cell-based; settings: huh-7, 24 h
# [10] = Volume of distribution at steady state in Beagle dog at 2 mg/kg, iv and 5 mg/kg, po by WinNonlin non-compartmental analysis; assay type: ADME, organism-based, Canis lupus familiaris; settings: in vivo, read-out: Vdss
# Hepatocyte [11] = test: Drug anabolism in rat hepatocytes assessed as diphosphate level at 10 uM after 24 hrs measured per million cells by mass spectrometer analysis; assay type: ADME, cell-based
# Hepatocyte [12] = test: Drug anabolism in rat hepatocytes assessed as monophosphate level at 10 uM after 24 hrs measured per million cells by mass spectrometer analysis; assay type: ADME, cell-based
# [13] = Drug anabolism in human HuH7 cells assessed as triphosphate level at 10 uM after 24 hrs measured per million cells by mass spectrometer analysis; assay type: ADME, cell-based; settings: huh-7, 24 h
# [14] = Cytotoxicity in rat kidney fibroblasts; parameters: species or system Fibroblast
# [15] = Cmax in Sprague-Dawley rat at 5 mg/kg, po by WinNonlin non-compartmental analysis; assay type: ADME, organism-based; parameters: dose 5 mg/kg, route oral; settings: in vivo
# Method in brief: (§1)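 PK study animals were male Sprague–Dawley rats.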
# [16] = Volume of distribution at steady state in Sprague-Dawley rat at 2 mg/kg, iv and 5 mg/kg, po by WinNonlin non-compartmental analysis; assay type: ADME, organism-based; settings: in vivo, read-out: Vdss
# Method in brief: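 Pharmacokinetics were determined in male Sprague–Dawley rats.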
# [17] = Drug anabolism in human HuH7 cells assessed as diphosphate level at 10 uM after 24 hrs measured per million cells by mass spectrometer analysis; assay type: ADME, cell-based; settings: huh-7, 24 h
# Hepatitis C virus [18] = test: Antiviral activity against Hepatitis C virus genotype 2b infected in human HuH7 cells assessed as inhibition of subgenomic replicon RNA replication after 72 hrs by luciferase reporter assay; assay type: functional, cell-based, Hepacivirus hominis; settings: Huh-7, 72 h
# Hepatitis C virus [19] = test: Antiviral activity against Hepatitis C virus genotype 4a infected in human HuH7 cells assessed as inhibition of subgenomic replicon RNA replication after 72 hrs by luciferase reporter assay; assay type: functional, cell-based, Hepacivirus hominis; settings: Huh-7, 72 h
# [20] = Inhibition of C-terminal His6-tagged and C-terminal 21 amino acids truncated Hepatitis C virus genotype 1a H77 NS5B RNA-dependent RNA polymerase activity using polyU or polyC RNA as template by microbeta plate reader analysis; parameters: species or system Hepatitis C virus (isolate H77)
# [21] = Total clearance in Beagle dog at 2 mg/kg, iv and 5 mg/kg, po by WinNonlin non-compartmental analysis; assay type: ADME, organism-based, Canis lupus familiaris; settings: in vivo
# [22] = Drug anabolism in dog hepatocytes assessed as diphosphate level at 10 uM after 24 hrs measured per million cells by mass spectrometer analysis; assay type: ADME, cell-based, Canis lupus familiaris, Hepatocyte
# [23] = Inhibition of myeloid progenitor proliferation in human bone marrow cells up to 100 uM; assay type: cell-based; settings: bone marrow cell
# [24] = Inhibition of C-terminal His6-tagged and C-terminal 21 amino acids truncated Hepatitis C virus genotype 5a SA13 NS5B RNA-dependent RNA polymerase activity using polyU or polyC RNA as template by microbeta plate reader analysis
# Hepatocyte [25] = test: Drug anabolism in human hepatocytes assessed as diphosphate level at 10 uM after 24 hrs measured per million cells by mass spectrometer analysis; assay type: ADME, cell-based
# [26] = Drug anabolism in dog hepatocytes assessed as monophosphate level at 10 uM after 24 hrs measured per million cells by mass spectrometer analysis; assay type: ADME, cell-based, Canis lupus familiaris, Hepatocyte
# [27] = Cmax in Beagle dog at 5 mg/kg, po by WinNonlin non-compartmental analysis; assay type: ADME, organism-based, Canis lupus familiaris; parameters: dose 5 mg/kg, route oral; settings: in vivo
# Hepatocyte [28] = test: Drug anabolism in human hepatocytes assessed as compound level at 10 uM after 24 hrs measured per million cells by mass spectrometer analysis; assay type: ADME, cell-based
# Hepatocyte [29] = test: Drug anabolism in human hepatocytes assessed as triphosphate level at 10 uM after 24 hrs measured per million cells by mass spectrometer analysis; assay type: ADME, cell-based
# Hepatitis C virus [30] = test: Antiviral activity against Hepatitis C virus genotype 5a infected in human HuH7 cells assessed as inhibition of subgenomic replicon RNA replication after 72 hrs by luciferase reporter assay; assay type: functional, cell-based, Hepacivirus hominis; settings: Huh-7, 72 h
# Hepatitis C virus [31] = test: Antiviral activity against Hepatitis C virus genotype 1b infected in human HuH7 cells assessed as inhibition of subgenomic replicon RNA replication after 72 hrs by luciferase reporter assay; assay type: functional, cell-based, Hepacivirus hominis; settings: Huh-7, 72 h
# [32] = Drug anabolism in dog hepatocytes assessed as triphosphate level at 10 uM after 24 hrs measured per million cells by mass spectrometer analysis; assay type: ADME, cell-based, Canis lupus familiaris, Hepatocyte
# Rattus norvegicus = test: Toxicity in rat assessed as animal death up to 400 mg/kg, po administered as single dose; assay type: organism-based; parameters: dose 400 mg/kg, route oral; settings: in vivo
# [33] = Mitochondrial toxicity in human HepG2 cells assessed as decrease in mitochondrial DNA content up to 10 uM measured for 14 days; assay type: cell-based, Mitochondria; settings: hepg2, 336 h
# [34] = Cytotoxicity in rat heart myoblasts; parameters: species or system Myoblast
# [35] = Cytotoxicity against human HuH7 cells by MTT assay; assay type: cell-based, Huh-7
# Method in brief: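 Huh-7-derived HCV replicon cell lines were used, with MTT as the vital dye read-out.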
# [36] = Cytotoxicity in rat liver epithelial cells; assay type: cell-based, Epithelial cell
# [37] = Inhibition of erythroid progenitor proliferation in human bone marrow cells up to 100 uM; assay type: cell-based; settings: bone marrow cell
# [38] = Total clearance in Sprague-Dawley rat at 2 mg/kg, iv and 5 mg/kg, po by WinNonlin non-compartmental analysis; assay type: ADME, organism-based; settings: in vivo; method in brief: as §1
# Salmonella typhimurium = test: Genotoxicity in Salmonella typhimurium by Ames test; assay type: toxicity, organism-based; settings: salmonella enterica subsp. enterica serovar typhimurium
# [39] = Drug anabolism in dog hepatocytes assessed as compound level at 10 uM after 24 hrs measured per million cells by mass spectrometer analysis; assay type: ADME, cell-based, Canis lupus familiaris, Hepatocyte
# Hepatocyte [40] = test: Drug anabolism in human hepatocytes assessed as monophosphate level at 10 uM after 24 hrs measured per million cells by mass spectrometer analysis; assay type: ADME, cell-based
# [41] = Inhibition of N-terminal His6-tagged Hepatitis C virus genotype 1b isolate Con1 NS5B RNA-dependent RNA polymerase activity by plate reader analysis
# [42] = Mitochondrial toxicity in human HepG2 cells assessed as increase in lactate production up to 10 uM measured for 14 days; assay type: cell-based, Mitochondria; settings: hepg2, 336 h
# Hepatitis C virus [43] = test: Antiviral activity against Hepatitis C virus genotype 1a infected in human HuH7 cells assessed as inhibition of subgenomic replicon RNA replication after 72 hrs by luciferase reporter assay; assay type: functional, cell-based, Hepacivirus hominis; settings: subtype 1a, Huh-7, 72 h
# Hepatocyte [44] = test: Drug anabolism in rat hepatocytes assessed as triphosphate level at 10 uM after 24 hrs measured per million cells by mass spectrometer analysis; assay type: ADME, cell-based
# [45] = Drug anabolism in human HuH7 cells assessed as compound level at 10 uM after 24 hrs measured per million cells by mass spectrometer analysis; assay type: ADME, cell-based; settings: huh-7, 24 h
# Hepatocyte [46] = test: Drug anabolism in rat hepatocytes assessed as compound level at 10 uM after 24 hrs measured per million cells by mass spectrometer analysis; assay type: ADME, cell-based
# [47] = Total clearance in cynomolgus monkey at 2 mg/kg, iv and 5 mg/kg, po by WinNonlin non-compartmental analysis; assay type: ADME, organism-based, Macaca fascicularis; settings: in vivo
smiles,measurement,setting,value
C[C@@]1(O)[C@H](O)[C@@H](CO)O[C@H]1c1ccc2c(N)ncnn12,IC50,[1],390 nM
same,Vd,[2],2.43 L/kg
same,EC50,Hepatitis C virus [3],420 nM
same,IC50,[4],810 nM
same,Cmax,[5],820 nM
same,EC50,Hepatitis C virus [6],1000 nM
same,EC50,Hepatitis C virus [7],630 nM
same,IC50,[8],500 nM
same,Drug metabolism,[9],3.36 pmol
same,Vd,[10],5.22 L/kg
same,Drug metabolism,Hepatocyte [11],9.7 pmol
same,Drug metabolism,Hepatocyte [12],7.3 pmol
same,Drug metabolism,[13],9.33 pmol
same,CC50,[14],> 250000 nM
same,Cmax,[15],2380 nM
same,Vd,[16],4.19 L/kg
same,Drug metabolism,[17],0.53 pmol
same,EC50,Hepatitis C virus [18],410 nM
same,EC50,Hepatitis C virus [19],880 nM
same,IC50,[20],570 nM
same,clearance,[21],11.4 mL/min/kg
same,Drug metabolism,[22],8.3 pmol
same,Activity,[23],Non-toxic
same,IC50,[24],480 nM
same,Drug metabolism,Hepatocyte [25],40.5 pmol
same,Drug metabolism,[26],7 pmol
same,Cmax,[27],8360 nM
same,Drug metabolism,Hepatocyte [28],46.2 pmol
same,Drug metabolism,Hepatocyte [29],487 pmol
same,EC50,Hepatitis C virus [30],820 nM
same,EC50,Hepatitis C virus [31],1600 nM
same,Drug metabolism,[32],51.2 pmol
same,Activity,Rattus norvegicus,Toxic
same,Activity,[33],Non-toxic
same,CC50,[34],> 250000 nM
same,CC50,[35],> 100000 nM
same,CC50,[36],190000 nM
same,Activity,[37],Non-toxic
same,clearance,[38],18.8 mL/min/kg
same,Activity,Salmonella typhimurium,Non-toxic
same,Drug metabolism,[39],29.7 pmol
same,Drug metabolism,Hepatocyte [40],27.6 pmol
same,IC50,[41],370 nM
same,Activity,[42],Non-toxic
same,EC50,Hepatitis C virus [43],760 nM
same,Drug metabolism,Hepatocyte [44],49.9 pmol
same,Drug metabolism,[45],31.8 pmol
same,Drug metabolism,Hepatocyte [46],16.9 pmol
same,clearance,[47],20.5 mL/min/kg
